Reference: publication PMC9310269 (Journal for Immunotherapy of Cancer, 2022)

Test system: MC38-hPD-L1 tumors
Assay: MC38-hPD-L1 tumor model in humanized PD-1 mice
Assay type: in vivo, mouse
Conditions: 10 mg/kg i.p.; p<0.001
How it was run: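 Male C57BL/6N humanized PD-1 mice receive 1×10^6 MC38-hPD-L1 cells s.c. in the right flank. At day 12 (~60 mm3) they are randomized into 3 groups (N=6). Dosing is 10 mg/kg i.p. daily for 10 doses, or atezolizumab 10 mg/kg i.p. three times weekly, both over days 12–22. Tumour (X2Y0.5, caliper) and body weight are measured every 3 days. At day 30, tumours are enzymatically digested and analysed by flow cytometry.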

## atezolizumab: clinically relevant anti-PD-L1 antibody control in vivo
  tumor growth inhibition: significant
